T cruzi inh – inhibitors of intracellular T. cruzi growth, primary screen, luminescence, NIH3T3 host cells. T. cruzi beta-gal in NIH3T3, 90 h. inhibition, % (no concentration beside the values). actives 1.4% (n = 300,000). AID 1885, 2009;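 active means mean inhibition across valid replicates above about 55%, limit read from the data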;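 further: signal also drops with host cell toxicity which is not excluded here; higher percent means less beta-gal luminescence so fewer parasites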
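Assay system: NIH/3T3 host cells with β-galactosidase reporter T. cruzi; input: 5,000 host fibroblasts per well; compound: single 50 nL compound addition per well in DMSO; timing: ≥90 h infection period, 3 h prior cell attachment; measured by: GalScreen β-gal luminescence, detergent lysis, 60 min; evaluation: percent inhibition of parasite-derived β-gal signal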
PolyA inh – polyadenylation inhibitors in yeast reporter cells, primary screen, luminescence, S. cerevisiae. S. cerevisiae SKY197-pL101 polyadenylation reporter, beta-gal luminescence; efflux-impaired pdr1/pdr3 knockout yeast; score 100 = 6 SD above DMSO. activity score, % at 12 µM. actives 0.02% (n = 300,000). AID 1875, 2009;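 active means lowest replicate activity score at least 50, where 100 means six control SD above control mean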;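 further: yeast exposed to compound for 9 h at 30 °C; higher score means more reporter readthrough which indicates perturbed polyadenylation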
CHT block – inhibitors of human choline transporter CHT; CHT-expressing cells, membrane potential dye, choline response; hits give low values; B-score at 10 µM; actives 0.86% (n = 310,000); AID 488975, 2010;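 active means B-score over 3 SD under the library average, and starting fluorescence ratio not unusually high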;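 further: choline stimulus applied at its EC90 after an EC20 pre-addition; B-score computed on integrated fluorescence ratio after choline addition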
Target sequence (Q9GZV3 whole entry, looked up): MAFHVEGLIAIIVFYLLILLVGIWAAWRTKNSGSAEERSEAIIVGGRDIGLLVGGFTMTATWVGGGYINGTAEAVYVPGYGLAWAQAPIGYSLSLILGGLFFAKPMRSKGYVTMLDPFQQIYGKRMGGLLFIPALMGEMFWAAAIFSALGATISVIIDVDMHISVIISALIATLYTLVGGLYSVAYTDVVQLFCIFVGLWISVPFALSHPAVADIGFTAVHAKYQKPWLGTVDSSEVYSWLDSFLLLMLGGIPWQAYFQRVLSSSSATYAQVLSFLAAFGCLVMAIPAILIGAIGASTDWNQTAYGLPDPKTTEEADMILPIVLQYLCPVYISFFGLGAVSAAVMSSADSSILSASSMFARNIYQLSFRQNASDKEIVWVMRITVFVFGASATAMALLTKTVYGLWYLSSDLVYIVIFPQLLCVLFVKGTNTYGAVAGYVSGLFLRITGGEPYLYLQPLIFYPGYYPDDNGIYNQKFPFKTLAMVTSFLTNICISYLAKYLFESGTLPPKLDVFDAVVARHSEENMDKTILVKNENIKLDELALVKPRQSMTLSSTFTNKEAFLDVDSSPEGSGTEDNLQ
CHT PAM – CHT positive allosteric modulators, primary screen, cell-based, membrane potential dye, choline EC20 | High affinity choline transporter 1 (Homo sapiens), Q9GZV3 | CHT-expressing cells; hits give high values; LV-AA mutant CHT in HEK293 cells | B-score at 10 µM | actives 0.49% (n = 310,000) | AID 488977, 2010;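 active means initial fluorescence not abnormally high and integrated response B-score, plate-corrected, over 3 SD above library mean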
CHT inh conf – CHT inhibitors, confirmation, cell-based, membrane potential dye, duplicate; shares compounds with CHT block; actives 70% (n = 2,400); CHT activity remaining % of control (hits give low values), % at 10 µM; CHT-expressing cells, choline membrane potential dye; LV-to-AA substituted CHT, HEK293 cells;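 active means choline transporter activity left, mean of duplicates at 10 µM, below buffer-only control mean minus 3 SD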;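 further: depolarization triggered by choline at its EC90 following an EC20 pre-addition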
HEK293 MPD ctr – membrane potential effects in parental HEK293, counter-screen for CHT inhibitor project, cell-based, membrane potential dye; shares compounds with CHT block; choline response; active = decrease or increase beyond buffer ±3SD; membrane potential ratio readout (active if shifted either direction beyond buffer ±3SD; no single direction) at 10 µM; actives 4% (n = 2,400); AID 493222, 2011;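 further: parental cells lack the transporter so any hit is non-specific; ratio is peak minus trough fluorescence over baseline after EC90 choline challenge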
Large screens that a line does not name were inactive (follow-up assays come after a bar, where shown). Shown are actives, neighbours in structure and some others; about 2.6% of the full set was active somewhere.

Cc1cc(Cl)c(S(=O)(=O)N2CCCC2)cc1OCC(=O)NC1CCCCC1	CHT block -5.2 | CHT inh conf 57% | HEK293 MPD ctr inactive
COc1cc(NC2CCCCC2O)c2nc(-c3ccc(Cl)cc3)ccc2c1 (stereo not given)	CHT block -8.38 | CHT inh conf 49.2% | HEK293 MPD ctr inactive
CC1(C(=O)NC(=S)NNC(=O)c2ccncc2)CCCCC1	none
COc1ccc(OC)c(S(=O)(=O)N2CCC(C(=O)N3CCc4ccccc4C3)CC2)c1	none | CHT inh conf inactive | HEK293 MPD ctr inactive
CCOC(=O)C1CCCN(C(=O)Cc2c(F)cccc2Cl)C1 (stereo not given)	CHT block -5.7 | CHT inh conf 53% | HEK293 MPD ctr inactive
CCN(CC)c1ccc(C2C3CCCCC3(O)CCN2CC(=O)N2CCCCC2)cc1 (stereo not given)	CHT block -5.9 | CHT inh conf inactive | HEK293 MPD ctr inactive
O=C(NC(=S)NNC(=O)c1cccs1)c1ccc(Br)o1	CHT block -7.5 | CHT inh conf 43% | HEK293 MPD ctr inactive
CCCc1cc(=O)[nH]c(SCC(=O)c2cc(C)n(CC(F)(F)F)c2C)n1	CHT block -6.25 | CHT inh conf inactive | HEK293 MPD ctr inactive
COc1ccccc1CN1C(=O)[C@@H]2C(CCC(N)=O)NC3(C(=O)Nc4c3ccc(Cl)c4C)[C@@H]2C1=O (stereo not given in full)	CHT block -6.1 | CHT inh conf 61% | HEK293 MPD ctr inactive
Cc1ccc(S(=O)(=O)Nc2nc3ccccc3nc2NCc2ccco2)cc1C	CHT block -5.03 | CHT inh conf inactive | HEK293 MPD ctr inactive
Cc1cc(C)c(OCC(=O)N2CC=C(c3ccccc3)CC2)c(C)c1	none
Cc1cc2nc(C)c(Cl)c(=O)n2[nH]1	CHT block -7.42 | CHT inh conf 19.7% | HEK293 MPD ctr inactive
Cc1cccnc1NC(=O)c1ccc2c(c1)NC(=O)C(C)S2 (stereo not given)	none
c1ccc(-c2nc3cnccn3c2Nc2ccc3c(c2)OCCO3)cc1	none
CC1CC(C)CN(C(=O)COc2ccc([N+](=O)[O-])cc2Cl)C1 (stereo not given)	CHT block -6.1 | CHT inh conf inactive | HEK293 MPD ctr inactive
O=C(NCc1ccccc1C(F)(F)F)C1CCC(=O)N(C2CC2)C1 (stereo not given)	none
COc1cc(OC)c2c(-c3ccccc3)cc(=O)oc2c1C(CCN1CCCCC1)c1ccc2c(c1)OCO2 (stereo not given)	CHT block -9.5 | CHT inh conf 45% | HEK293 MPD ctr inactive
CCOc1ccccc1C(=O)OCC(=O)Nc1nnc(-c2ccccc2)o1	none
CC(C)(O)CC[C@H](OC(=O)c1ccccc1)[C@](C)(O)[C@H]1CC[C@@]2(O)C3=CC(=O)[C@@H]4C[C@@H](O)[C@H](O)C[C@]4(C)C3CC[C@]12C (stereo not given in full)	PolyA inh inconclusive
CS(=O)(=O)n1nc(OC(=O)c2cccc3ccccc23)cc1N	CHT block -5.4 | CHT inh conf 63% | HEK293 MPD ctr inactive
CCOC(=O)C1CCN(CCC(=O)Nc2ccc(F)cc2)CC1	none
CC1CC(C)(C)N(C(=O)CN2CCN(C)CC2)c2ccccc21 (stereo not given)	none
CCCCn1nc2cc(C(=O)NC3CCCc4ccccc43)ccc2c1OCC (stereo not given)	CHT block -9.59 | CHT inh conf 20.6% | HEK293 MPD ctr inactive
Cc1cccc2c1c(N=NC(N)=S)c(O)n2C1OC(CO)C(O)C(O)C1O (stereo not given)	none
Cc1ccc(C(=O)Nc2cccc(C(F)(F)F)c2)cc1NC(=O)c1csc(-c2ccncc2)n1	CHT block -8 | CHT inh conf 25% | HEK293 MPD ctr inactive
COc1cc(CNCCCN2CCOCC2)ccc1OCC(=O)NC(C)(C)C	none
CC(C)Nc1nc(Cl)nc(N(C#N)CN2C(=O)c3ccccc3C2=O)n1	CHT block -6.9 | CHT inh conf 40% | HEK293 MPD ctr inactive
c1ccc(Cn2nnnc2C(c2cccs2)N2CCCCCC2)cc1 (stereo not given)	none
Clc1ccccc1OCCCOc1cccc2cccnc12	none
CN1CCN(CC(=O)Nc2nc(-c3c[nH]c4ccccc34)cs2)CC1	CHT block -5.4 | CHT inh conf 64% | HEK293 MPD ctr inactive
CCCCn1c(Oc2ccc(C(=O)OC)cc2)nc2c1c(=O)n(C)c(=O)n2C	CHT block -6.82 | CHT inh conf inactive | HEK293 MPD ctr inactive
CCOCCCNc1c2c(nc3cc(-c4ccc(F)cc4)nn13)CCC2	none
CCOC(=O)CC1(C)NC(=O)c2c(C)sc(C(=O)OCC)c2N1 (stereo not given)	none
COc1cc(/C=N/NC(=O)C2CC(=O)N(c3ccc(C)cc3)C2)cc(OC)c1OC (stereo not given)	none
CC1CC(C)(C)N(C(=O)CN2C(=O)c3ccccc3C2=O)c2ccccc21 (stereo not given)	CHT block -16 | CHT inh conf 62% | HEK293 MPD ctr inactive
CCn1c(=O)cc(OCC(=O)NCc2cccs2)c2ccccc21	none
COc1cc(C(=O)NC(=S)NC(C)C)cc(OC)c1OC	none
O=C(CCc1nc2ccccc2c(=O)[nH]1)NNC(=O)COc1ccc(Br)cc1	none
O=C(O)CCN1C(=O)CC(N2C(=O)/C(=C/c3ccc(Cl)cc3)SC2=S)C1=O (stereo not given)	CHT block -6.2 | CHT inh conf 58% | HEK293 MPD ctr inactive
CCCCCc1cc(=O)oc2c(C(CCN3CCCCC3)c3cc(OC)c(OC)c(OC)c3)c(OC)cc(OC)c12 (stereo not given)	CHT block -6.1 | CHT inh conf 51% | HEK293 MPD ctr inactive
COc1cc(C2Nc3ccc4ncccc4c3C3=C2C(=O)CCC3)ccc1O (stereo not given)	CHT block -6.2 | CHT inh conf inactive | HEK293 MPD ctr inactive
Cc1c(Cl)ccc2c(C(=O)NCCN3CCCCC3)cc(-c3ccccn3)nc12	none
CCOC(=O)N1CCN(C(=O)c2oc3ccc(S(=O)(=O)N4CCCCCC4)cc3c2C)CC1	T cruzi inh 65, CHT block -6.2 | CHT inh conf 67% | HEK293 MPD ctr inactive
Cc1ccc2nsnc2c1S(=O)(=O)NCc1cccnc1	none
Cc1n[nH]c(=O)c2c(NC(=O)CSc3nc4ccccc4c(=O)n3C(C)C)oc(C)c12	CHT block -10 | CHT inh conf 48% | HEK293 MPD ctr inactive
Cc1ccc(NC(=O)CCN2C(=O)OC(C)(C)C2(C)O)cc1 (stereo not given)	none
Cc1cc(NS(=O)(=O)c2ccc(NC(=O)COc3c(C)cc(Br)cc3C)cc2)no1	CHT block -6 | CHT inh conf 34% | HEK293 MPD ctr inactive
COc1ccc(/C=C2/SC(=S)N(NS(=O)(=O)c3ccccc3)C2=O)cc1	CHT block -4.9 | CHT inh conf 45% | HEK293 MPD ctr inactive
